Values after ≈ are worked out from the molar mass of the structure shown. *1 amine or outer side, *2 acyl side, *3 side chain or, on linkers, in order; H or OH if unused. Where a SMILES comes first, the peptide text is derived from it. Bridges are numbered along the chain shown (N, C = ends). Roman numbers before positions name the chains, in order. [ ]: non-standard residue; d: D form. Actinocin(9to1) = Cc1c2oc3c(C)ccc(C(=O)[*:1])c3nc-2c(C(=O)[*:2])c(N)c1=O; NMeV = CN[C@H](C(=O)O)C(C)C; Sar = CNCC(=O)O
Experiments:
Calf thymus DNA [1] = experiment: Apparent number of binding sites per base pairs in DNA; format: nucleic-acid assay; settings: Bos taurus
Outline: (§1)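 Calf thymus DNA; spectral titration; binding isotherms in 0.01 M phosphate buffer, pH 7.0, 20 °C; Kapp (per base pair) and Bapp (drug binding sites per base pair) taken from Scatchard plot.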

Calf thymus DNA [2] = experiment: Apparent binding constant calf thymus DNA-drug complex; format: nucleic-acid assay; settings: Bos taurus; outline: as §1
CCRF-CEM = experiment: In vitro antitumor activity against human lymphoblastic leukemia cells.; format: functional; settings: read-out: ID50 (the source's name)
Outline: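 Human lymphoblastic leukemia CCRF-CEM cells grown in suspension culture; growth inhibition in vitro; ID50 (ng/mL) reported as the 50% inhibitory dose.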

P388 [3] = experiment: Concentration required for 50% inhibition of incorporation of labeled uridine by P388 cells for the synthesis of RNA (in vitro); format: functional; settings: Mus musculus, read-out: ED50 (the source's name)
P388 [4] = experiment: Median survival time of the P388 cells implanted CDF1 male mice in vivo; format: functional, Mus musculus
Outline: (§2)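 CDF1 male mice, groups of seven, given 10^6 P388 cells ip on day 0; drug ip in 5% DMSO–saline on days 1, 5 and 9; controls received vehicle; range of doses tested, optimal nontoxic dose listed; median survival time; %ILS = (treated − control)/control × 100; average of two or more experiments.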

P388 [5] = experiment: Percent of increased life span of P388 cells implanted CDF1 male mice; format: functional, Mus musculus; outline: as §2
P388 [6] = experiment: Concentration required for 50% inhibition of incorporation of labeled thymidine by p388 cells for synthesis of DNA (in vitro); format: functional; settings: Mus musculus, read-out: ED50 (the source's name)
P388 [7] = experiment: Optimal dose for antitumor activity was measured in P388 cells of CDF1 male mice in vivo; format: functional, Mus musculus; outline: as §2
Bos taurus = species: Bos taurus; experiment: Thermal denaturation (deltaTm) of compound against calf thymus DNA was measured; format: ADME; settings: cattle, in vitro
Outline: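 Calf thymus DNA (MW 100 000–500 000) in 0.01 M phosphate, 5 × 10^-3 M EDTA, pH 7.0; drug 7 × 10^-4 M, DNA nucleotide 7 × 10^-3 M; 259 nm absorbance read at 0.25–1.0 °C steps; Tm taken at 50% hyperchromicity; ΔTm = complex Tm minus DNA Tm.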

Structure (SMILES) | Bapp (Calf thymus DNA [1]) | K app (Calf thymus DNA [2]) [M⁻¹] | IC50 (CCRF-CEM) [µg/mL] | EC50 (P388 [3]) [nM] | MST (P388 [4]) [days] | ILS (P388 [5]) [%] | EC50 (P388 [6]) [nM] | Optimal dose (P388 [7]) [mg/kg] | Delta Tm (Bos taurus)
COc1cc(C(=O)N[C@@H]2C(=O)N[C@H](C(C)C)C(=O)N3CCC[C@@H]3C(=O)N(C)CC(=O)N(C)[C@@H](C(C)C)C(=O)O[C@@H]2C)c2nc3c(C(=O)N[C@H]4C(=O)N[C@@H](C(C)C)C(=O)N5CCC[C@H]5C(=O)N(C)CC(=O)N(C)[C@H](C(C)C)C(=O)O[C@H]4C)c(N)c(=O)c(C)c-3oc2c1C | 0.11 | 7.7e+06 | – | – | – | – | – | – | –
CCCOc1cc(C(=O)N[C@@H]2C(=O)N[C@H](C(C)C)C(=O)N3CCC[C@H]3C(=O)N(C)CC(=O)N(C)[C@@H](C(C)C)C(=O)O[C@@H]2C)c2nc3c(C(=O)N[C@@H]4C(=O)N[C@H](C(C)C)C(=O)N5CCC[C@H]5C(=O)N(C)CC(=O)N(C)[C@@H](C(C)C)C(=O)O[C@@H]4C)c(N)c(=O)c(C)c-3oc2c1C | – | – | 0.31 (≈ 0.236 µM) | 230 | 16 | 52 | 1980 | 0.75 | –
Cc1c2oc3c(C)c(O)c(N)c(C(=O)N[C@@H]4C(=O)N[C@H](C(C)C)C(=O)N5CCC[C@H]5C(=O)N(C)CC(=O)N(C)[C@@H](C(C)C)C(=O)O[C@@H]4C)c3nc-2c(C(=O)N[C@@H]2C(=O)N[C@H](C(C)C)C(=O)N3CCC[C@H]3C(=O)N(C)CC(=O)N(C)[C@@H](C(C)C)C(=O)O[C@@H]2C)cc1=O | – | – | 0.95 (≈ 0.747 µM) | 3220 | 24 | 129 | 5080 | 1.2 | –
Cc1c2oc3c(C)c(O)c(N)c(C(=O)N[C@H]4C(=O)N[C@@H](C(C)C)C(=O)N5CCC[C@H]5C(=O)N(C)CC(=O)N(C)[C@H](C(C)C)C(=O)O[C@H]4C)c3nc-2c(C(=O)N[C@@H]2C(=O)N[C@H](C(C)C)C(=O)N3CCC[C@@H]3C(=O)N(C)CC(=O)N(C)[C@@H](C(C)C)C(=O)O[C@@H]2C)c/c1=N/Cc1ccco1 | 0.055 | 3.8e+06 | – | – | – | – | – | – | –
COc1cc(C(=O)N[C@@H]2C(=O)N[C@H](C(C)C)C(=O)N3CCC[C@H]3C(=O)N(C)CC(=O)N(C)[C@@H](C(C)C)C(=O)O[C@@H]2C)c2nc3c(C(=O)N[C@@H]4C(=O)N[C@H](C(C)C)C(=O)N5CCC[C@H]5C(=O)N(C)CC(=O)N(C)[C@@H](C(C)C)C(=O)O[C@@H]4C)c(N)c(=O)c(C)c-3oc2c1C | – | – | 0.16 (≈ 0.124 µM) | 69 | 19 | 81 | 628 | 0.6 | –
Cc1c2oc3c(C)c(O)c(N)c(C(=O)N[C@H]4C(=O)N[C@@H](C(C)C)C(=O)N5CCC[C@H]5C(=O)N(C)CC(=O)N(C)[C@H](C(C)C)C(=O)O[C@H]4C)c3nc-2c(C(=O)N[C@@H]2C(=O)N[C@H](C(C)C)C(=O)N3CCC[C@@H]3C(=O)N(C)CC(=O)N(C)[C@@H](C(C)C)C(=O)O[C@@H]2C)c/c1=N/Cc1cccc(Oc2ccccc2)c1 | 0.055 | 8.8e+06 | – | – | – | – | – | – | –
Cc1c2oc3c(C)ccc(C(=O)N[C@@H]4C(=O)N[C@H](C(C)C)C(=O)N5CCC[C@H]5C(=O)N(C)CC(=O)N(C)[C@@H](C(C)C)C(=O)O[C@@H]4C)c3nc-2c(C(=O)N[C@@H]2C(=O)N[C@H](C(C)C)C(=O)N3CCC[C@H]3C(=O)N(C)CC(=O)N(C)[C@@H](C(C)C)C(=O)O[C@@H]2C)c(NCCCN)c1=O | – | – | 0.3 (≈ 0.229 µM) | 118 | 30 | 172 | 430 | 1.2 | –
CCCCOc1cc(C(=O)N[C@@H]2C(=O)N[C@H](C(C)C)C(=O)N3CCC[C@@H]3C(=O)N(C)CC(=O)N(C)[C@@H](C(C)C)C(=O)O[C@@H]2C)c2nc3c(C(=O)N[C@H]4C(=O)N[C@@H](C(C)C)C(=O)N5CCC[C@H]5C(=O)N(C)CC(=O)N(C)[C@H](C(C)C)C(=O)O[C@H]4C)c(N)c(=O)c(C)c-3oc2c1C | – | 1.1e+06 | – | – | – | – | – | – | –
Cc1c2oc3c(C)c(OC(=O)C45CC6CC(CC(C6)C4)C5)cc(C(=O)N[C@@H]4C(=O)N[C@H](C(C)C)C(=O)N5CCC[C@H]5C(=O)N(C)CC(=O)N(C)[C@@H](C(C)C)C(=O)O[C@@H]4C)c3nc-2c(C(=O)N[C@@H]2C(=O)N[C@H](C(C)C)C(=O)N3CCC[C@H]3C(=O)N(C)CC(=O)N(C)[C@@H](C(C)C)C(=O)O[C@@H]2C)c(N)c1=O | – | – | 0.2 (≈ 0.14 µM) | 176 | 28 | 167 | 730 | 0.5 | –
Cc1c2oc3c(C)c(O)c(N)c(C(=O)N[C@@H]4C(=O)N[C@H](C(C)C)C(=O)N5CCC[C@H]5C(=O)N(C)CC(=O)N(C)[C@@H](C(C)C)C(=O)O[C@H]4C)c3nc-2c(C(=O)N[C@@H]2C(=O)N[C@H](C(C)C)C(=O)N3CCC[C@H]3C(=O)N(C)CC(=O)N(C)[C@@H](C(C)C)C(=O)O[C@H]2C)cc1=N | 0.121 | 2.3e+07 | – | – | – | – | – | – | –
CCOc1cc(C(=O)N[C@@H]2C(=O)N[C@H](C(C)C)C(=O)N3CCC[C@@H]3C(=O)N(C)CC(=O)N(C)[C@@H](C(C)C)C(=O)O[C@@H]2C)c2nc3c(C(=O)N[C@H]4C(=O)N[C@@H](C(C)C)C(=O)N5CCC[C@H]5C(=O)N(C)CC(=O)N(C)[C@H](C(C)C)C(=O)O[C@H]4C)c(N)c(=O)c(C)c-3oc2c1C | 0.097 | 6.9e+06 | – | – | – | – | – | – | –
Cc1c2oc3c(C)c(O)c(N)c(C(=O)N[C@H]4C(=O)N[C@@H](C(C)C)C(=O)N5CCC[C@H]5C(=O)N(C)CC(=O)N(C)[C@H](C(C)C)C(=O)O[C@H]4C)c3nc-2c(C(=O)N[C@@H]2C(=O)N[C@H](C(C)C)C(=O)N3CCC[C@@H]3C(=O)N(C)CC(=O)N(C)[C@@H](C(C)C)C(=O)O[C@@H]2C)c/c1=N/Cc1ccc[nH]1 | 0.055 | 9.2e+07 | – | – | – | – | – | – | –
Cc1c2oc3c(C)c(O)c(N)c(C(=O)N[C@H]4C(=O)N[C@@H](C(C)C)C(=O)N5CCC[C@H]5C(=O)N(C)CC(=O)N(C)[C@H](C(C)C)C(=O)O[C@H]4C)c3nc-2c(C(=O)N[C@@H]2C(=O)N[C@H](C(C)C)C(=O)N3CCC[C@@H]3C(=O)N(C)CC(=O)N(C)[C@@H](C(C)C)C(=O)O[C@@H]2C)c/c1=N/Cc1ccccc1 | 0.049 | 5.8e+06 | – | – | – | – | – | – | –
CCOc1cc(C(=O)N[C@@H]2C(=O)N[C@H](C(C)C)C(=O)N3CCC[C@H]3C(=O)N(C)CC(=O)N(C)[C@@H](C(C)C)C(=O)O[C@@H]2C)c2nc3c(C(=O)N[C@@H]4C(=O)N[C@H](C(C)C)C(=O)N5CCC[C@H]5C(=O)N(C)CC(=O)N(C)[C@@H](C(C)C)C(=O)O[C@@H]4C)c(N)c(=O)c(C)c-3oc2c1C | – | – | 0.17 (≈ 0.131 µM) | 151 | 20 | 91 | 1630 | 0.45 | –
Cc1c2oc3c(C)c(O)c(N)c(C(=O)N[C@H]4C(=O)N[C@@H](C(C)C)C(=O)N5CCC[C@H]5C(=O)N(C)CC(=O)N(C)[C@H](C(C)C)C(=O)O[C@H]4C)c3nc-2c(C(=O)N[C@@H]2C(=O)N[C@H](C(C)C)C(=O)N3CCC[C@@H]3C(=O)N(C)CC(=O)N(C)[C@@H](C(C)C)C(=O)O[C@@H]2C)c/c1=N/Cc1ccc(Cl)c(Cl)c1 | 0.058 | 2.6e+07 | – | – | – | – | – | – | –
CCCOc1cc(C(=O)N[C@@H]2C(=O)N[C@H](C(C)C)C(=O)N3CCC[C@@H]3C(=O)N(C)CC(=O)N(C)[C@@H](C(C)C)C(=O)O[C@@H]2C)c2nc3c(C(=O)N[C@H]4C(=O)N[C@@H](C(C)C)C(=O)N5CCC[C@H]5C(=O)N(C)CC(=O)N(C)[C@H](C(C)C)C(=O)O[C@H]4C)c(N)c(=O)c(C)c-3oc2c1C | 0.078 | 2.1e+06 | – | – | – | – | – | – | –
Cc1c2oc3c(C)ccc(C(=O)N[C@@H]4C(=O)N[C@H](C(C)C)C(=O)N5CCC[C@H]5C(=O)N(C)CC(=O)N(C)[C@@H](C(C)C)C(=O)O[C@@H]4C)c3nc-2c(C(=O)N[C@@H]2C(=O)N[C@H](C(C)C)C(=O)N3CCC[C@H]3C(=O)N(C)CC(=O)N(C)[C@@H](C(C)C)C(=O)O[C@@H]2C)c(N)c1=O [DACTINOMYCIN] (I: T[dV]P[Sar][NMeV] / II: T[dV]P[Sar][NMeV]; ester I:1-I:C, II:1-II:C; linker I:N-II:N via Actinocin(9to1)) | 0.108 | 2.3e+07 | 0.06 (≈ 0.0478 µM) | 46 | 24 | 129 | 996 | 0.125 | 7.1
Cc1c2oc3c(C)c(O)c(N)c(C(=O)N[C@H]4C(=O)N[C@@H](C(C)C)C(=O)N5CCC[C@H]5C(=O)N(C)CC(=O)N(C)[C@H](C(C)C)C(=O)O[C@H]4C)c3nc-2c(C(=O)N[C@@H]2C(=O)N[C@H](C(C)C)C(=O)N3CCC[C@@H]3C(=O)N(C)CC(=O)N(C)[C@@H](C(C)C)C(=O)O[C@@H]2C)cc1=O | 0.1 | 3.2e+07 | – | – | – | – | – | – | –
Cc1c2oc3c(C)ccc(C(=O)N[C@@H]4C(=O)N[C@H](C(C)C)C(=O)N5CCC[C@H]5C(=O)N(C)CC(=O)N(C)[C@@H](C(C)C)C(=O)O[C@@H]4C)c3nc-2c(C(=O)N[C@@H]2C(=O)N[C@H](C(C)C)C(=O)N3CCC[C@H]3C(=O)N(C)CC(=O)N(C)[C@@H](C(C)C)C(=O)O[C@@H]2C)c(NCCCCCCCCCCN)c1=O | – | – | 0.28 (≈ 0.198 µM) | 700 | 18 | 64 | 2700 | 1.8 | –

Source: ChEMBL document CHEMBL1121923, “N2- and C-7 substituted actinomycin D analogues: synthesis, DNA-binding affinity, and biochemical and biological properties. Structure-activity relationship” (J Med Chem, 1981)
